Among the data in ChEMBL document CHEMBL1129236, “Synthesis and structure-activity relationships of phenylenebis(methylene)-linked bis-tetraazamacrocycles that inhibit human immunodeficiency virus replication. 2. Effect of heteroaromatic linkers on the activity of bicyclams” (J Med Chem, 1996) are EC50, CC50 and pKa values, retold here.

In series [1] the test system is Human immunodeficiency virus 2. Put plainly: Effective concentration against HIV-2(ROD) replication in MT-4 cells. It counts as functional, organism-based. Particulars: Human immunodeficiency virus 2, MT4. The essentials:
(§1)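 MT-4 cells were infected with HIV-1 (III_B) or HIV-2 (ROD) at MOI 0.01 (100 CCID₅₀), or mock-infected, run in parallel. Cells were exposed to various compound concentrations and grown 5 days, then viable cells were counted by MTT colorimetry. EC₅₀ protects 50% of infected cells from cytopathicity; CC₅₀ cuts mock-infected viability by 50%. Values are averages of several experiments.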

In series [2] the test system is Human immunodeficiency virus 1. Briefly: Effective concentration against HIV-1(IIIB) replication in MT-4 cells. It counts as functional, organism-based. The following applies: Human immunodeficiency virus 1, MT4. The essentials: as §1
A further series deals with MT4. Put plainly: Concentration required to reduce the viability of mock infected cells by 50%. The following applies: Homo sapiens. It counts as functional. The essentials: as §1
The nature of series [3]: pKa was reported. It counts as physicochemical. A digest of the protocol: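 Potentiometric titration: a 0.1 mM aqueous solution with 4 equiv HClO₄ at 25 °C, I = 0.1 M (NaClO₄), was titrated with 0.1 M NaOH. The electrode was calibrated with pH 4.00 and 7.00 buffers. UV spectra (400–200 nm, 1 cm path) were also taken at 0.17 mM across pH 1–7, with pH set by HClO₄ in 0.1 M NaClO₄.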

Each structure is given as a SMILES string.

A word on the EC50: it is the concentration giving half of the maximal effect. Lower therefore signals higher potency in that assay. Broadly, the CC50 is the concentration giving 50% cytotoxicity. Lower therefore signals greater toxicity to the cells. In the case of `c1cc(CN2CCCNCCNCCCNCC2)cc(CN2CCCNCCNCCCNCC2)n1`, the EC50 in series [1] and in series [2] was 16400 nM in each case. In addition, in the series on MT4, half-maximal cytotoxicity (CC50) was put at 17000 nM.

In the case of `c1nc(CN2CCCNCCNCCCNCC2)cnc1CN1CCCNCCNCCCNCC1`, the EC50 in series [1] turned out to be 106000 nM; in series [2] it was 139000 nM. The CC50 in the series on MT4 is above 203000 nM.

For the compound `c1ccc(-c2cc(CN3CCCNCCNCCCNCC3)cc(CN3CCCNCCNCCCNCC3)n2)cc1`, the EC50 worked out at 20 nM in series [1] and 39.8 nM in series [2]. This compound also displayed a CC50 with MT4 above 203000 nM.

For `c1ccc2c(CN3CCCNCCNCCCNCC3)cc(CN3CCCNCCNCCCNCC3)nc2c1`, the EC50 is 4270 nM in series [1] and 3770 nM in series [2]. Besides, in the series on MT4, the CC50 was above 419000 nM.

On to `O=C(O)c1cc(CN2CCCNCCNCCCNCC2)cc(CN2CCCNCCNCCCNCC2)c1`, for which the half-maximal effective concentration (EC50) in series [1] and in series [2] was above 203000 nM throughout. In the series with MT4, this compound had a CC50 above 200000 nM.

On to `c1ccc(-c2cc(CN3CCCNCCNCCCNCC3)cc(CN3CCCNCCNCCCNCC3)c2)cc1`, for which, in the series with MT4, the CC50 was above 198000 nM.

In the series on MT4, `c1cc(CN2CCCNCCNCCCNCC2)cc(CN2CCCNCCNCCCNCC2)c1` gave a CC50 above 421000 nM.

`Nc1cc(CN2CCCNCCNCCCNCC2)ccc1CN1CCCNCCNCCCNCC1`: the EC50 in series [1] came to 93.4 nM; in series [2] it was 187 nM. This compound gave a CC50 with MT4 above 179000 nM.

Turning to `c1cc(CN2CCCNCCNCCCNCC2)nc(CN2CCCNCCNCCCNCC2)c1`, the figures for the EC50 in series [1] and in series [2] were 65.4 nM and 24.5 nM, respectively. In the series on MT4, this compound yielded a CC50 above 409000 nM.

For the compound `Nc1cc(CN2CCCNCCNCCCNCC2)cc(CN2CCCNCCNCCCNCC2)c1`, the results for the EC50 in series [1] and in series [2] were 39 nM and 46.8 nM, respectively. The compound further came in with a CC50 with MT4 above 194000 nM.

Consider `c1cc(CN2CCCNCCNCCCNCC2)ccc1CN1CCCNCCNCCCNCC1` [PLERIXAFOR], for which, in series [1], the EC50 came to 5.9 nM. Besides, in the series on MT4, the CC50 is above 421000 nM.

As to `O=C(O)c1cc(CN2CCCNCCNCCCNCC2)ccc1CN1CCCNCCNCCCNCC1`, the EC50 in series [1] and in series [2] was above 200000 nM each time. In addition, the CC50 with MT4 is above 200000 nM.

Consider `COC(=O)c1cc(CN2CCCNCCNCCCNCC2)ccc1CN1CCCNCCNCCCNCC1`, for which the EC50 in series [1] was determined as 590 nM; in series [2], 682 nM. Moreover, the CC50 with MT4 is above 198000 nM.

In the case of `c1cc(CN2CCCNCCNCCCNCC2)ncc1CN1CCCNCCNCCCNCC1`, the EC50 in series [1] is 2190 nM; in series [2], 908 nM. Also, the CC50 with MT4 came to 18000 nM.

Turning to `c1ncc(CN2CCCNCCNCCCNCC2)cc1CN1CCCNCCNCCCNCC1`, the EC50 came out at 71 nM in series [1] and 31.6 nM in series [2]. For the same compound, the CC50 in the series on MT4 was above 395000 nM.

By pKa is commonly meant the negative logarithm of the acid dissociation constant. The low end stands for a group that gives up its proton readily, the high end for a group that holds its proton tightly. In turn, `c1ccc(C2CCNCCNCCCNCCN2)nc1` (centres undefined) gave a pKa in series [3] below 3.

Turning to `c1ccc2c(CN3CCCNCCNCCCNCC3)cc(CN3CCCNCCNCCCNCC3)cc2c1`, the EC50 in series [1] came out at 78.6 nM; in series [2], 157 nM. Further, the CC50 with MT4 stood at 207000 nM.

`c1ccc(CCC2CNCCNCCCNCCNC2)nc1` had a pKa in series [3] of 5.32.

In turn, `Oc1cccnc1C1CCNCCNCCCNCCN1` (centres undefined) gave a pKa in series [3] of 3.6.

For `c1ncc(CN2CCCNCCNCCCNCC2)nc1CN1CCCNCCNCCCNCC1`, the EC50 in series [1] was found to be 17.4 nM; in series [2] it was 26.1 nM. For the same compound, in the series on MT4, the CC50 was above 203000 nM.
